Measurements: ChEMBL document CHEMBL4480404, “Discovery of Lipophilic Bisphosphonates That Target Bacterial Cell Wall and Quinone Biosynthesis” (J Med Chem, 2019)
pEC50, pIC50, pKd: −log10 of the molar value. Converted amounts (≈) assume the structure as drawn. The source made the active and inactive calls. The rule behind the calls is not given here.

Assays:
[1] = Lipophilicity, log D of the compound at pH 7.4; type: physicochemical; settings: buffer
[2] = Growth inhibition of HEK293 cells after 24 hrs by MTT assay; type: cell-based; settings: human, read-out: ED50
Procedure, shortened: (§1)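 HEK293 cells in DMEM (4.5 g/L glucose) with 10% FBS and 1% penicillin-streptomycin, seeded at 10⁵ cells/mL. Inhibitor from 10 mM stock diluted threefold across 10 wells; 37 °C for 24 or 96 h.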

Bacillus subtilis [3] = test: Antibacterial activity against Bacillus subtilis (Ehrenberg) Cohn ATCC 6051 in presence of 10% fetal bovine serum after 12 hrs; type: functional; settings: (Ehrenberg) Cohn ATCC 6051, 12 h, read-out: ED50 (the source's name)
Procedure, shortened: (§2)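 Log-phase B. subtilis diluted 500-fold into LB containing 0%, 4% or 10% fetal bovine serum. Inhibitor threefold serially diluted across 12 wells from a 100 µM–1 mM start; incubated 12 h at 37 °C with 200 rpm shaking; growth inhibition by OD600.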

[4] = Inhibition of Escherichia coli OPPS using IPP as substrate
[5] = target: T1, Farnesyl pyrophosphate synthase (Homo sapiens, UniProt P14324); test: Inhibition of human FPPS using IPP and GPP
T1 sequence (P14324 whole entry): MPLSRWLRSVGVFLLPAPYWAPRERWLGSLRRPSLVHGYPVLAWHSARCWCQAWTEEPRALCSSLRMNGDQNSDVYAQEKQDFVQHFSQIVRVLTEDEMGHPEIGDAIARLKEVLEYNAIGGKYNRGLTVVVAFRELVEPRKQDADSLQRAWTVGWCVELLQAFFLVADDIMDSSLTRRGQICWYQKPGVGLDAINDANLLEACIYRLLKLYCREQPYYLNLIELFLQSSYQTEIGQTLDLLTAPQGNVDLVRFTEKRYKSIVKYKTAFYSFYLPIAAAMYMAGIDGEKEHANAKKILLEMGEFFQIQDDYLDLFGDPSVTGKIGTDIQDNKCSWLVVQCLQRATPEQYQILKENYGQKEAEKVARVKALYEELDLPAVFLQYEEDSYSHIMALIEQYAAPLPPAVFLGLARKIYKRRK

[6] = test system: Mycolicibacterium smegmatis; test: Antibacterial activity against Mycobacterium smegmatis MC2 155 ATCC 700084 after 48 hrs; type: functional; settings: MC2 155 ATCC 700084, 48 h, read-out: ED50 (the source's name)
Procedure, shortened: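 Culture grown 36–48 h, diluted 1000-fold in Middlebrook 7H9 with 10% ADC, 0.5% glycerol, 0.05% Tween 80; inhibitors started at 100 µM–1 mM, threefold serial dilution across 10 wells; 37 °C, 200 rpm, 48 h; OD600 read-out.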

Bacillus anthracis = test: Antibacterial activity against Bacillus anthracis Sterne after 12 hrs; type: functional; settings: read-out: ED50 (the source's name)
Staphylococcus aureus = test: Antibacterial activity against Staphylococcus aureus Newman after 12 hrs; type: functional; settings: read-out: ED50 (the source's name)
Procedure, shortened: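 Log-phase S. aureus culture in tryptic soy broth (OD600 ~0.3, then diluted 500-fold). Inhibitors two-fold serially diluted across 12 wells from a 100 µM–1 mM start; 37 °C, 200 rpm, 12 h; OD600 read for growth inhibition.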

Bacillus subtilis [7] = test: Antibacterial activity against Bacillus subtilis (Ehrenberg) Cohn ATCC 6051 after 12 hrs; type: functional; settings: (Ehrenberg) Cohn ATCC 6051, 12 h, read-out: ED50 (the source's name)
Procedure, shortened: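 Log-phase LB culture (grown to OD600 ~0.3, then diluted 500-fold) exposed to two-fold serial dilutions of inhibitor starting at 100 µM–1 mM across 12 wells; 37 °C, 200 rpm shaking, 12 h. OD600 read and ED50 fitted; duplicate or triplicate.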

Bacillus subtilis [8] = test: Antibacterial activity against Bacillus subtilis (Ehrenberg) Cohn ATCC 6051 assessed as growth inhibition in presence of MK7 after 12 hrs; type: functional, organism-based
Bacillus subtilis [9] = test: Antibacterial activity against Bacillus subtilis (Ehrenberg) Cohn ATCC 6051 assessed as growth inhibition in presence of HMBPP and MK4 after 12 hrs; type: functional, organism-based; settings: (Ehrenberg) Cohn ATCC 6051, 12 h
Procedure, shortened: (§3)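 Rescue format: log-phase B. subtilis in LB with rescue agent(s) at 50 µM each, alone or as pairwise combinations of UP, MK-4, FPP or HMBPP. Inhibitor diluted threefold across 12 wells from a 100 µM–1 mM start; 37 °C, 200 rpm, 12 h. Growth inhibition read as OD600; ED50-based fold-rescue; duplicate.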

Bacillus subtilis [10] = test: Antibacterial activity against Bacillus subtilis (Ehrenberg) Cohn ATCC 6051 assessed as growth inhibition in presence of FPP after 12 hrs; type: functional, organism-based; settings: (Ehrenberg) Cohn ATCC 6051, 12 h; procedure, shortened: as §3
[11] = target: T1, Farnesyl pyrophosphate synthase; test: Inhibition of human FPPS using IPP and GPP as substrate
Procedure, shortened: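 Expressed HsFPPS at 0.15 μM with 50 μM IPP and 50 μM GPP, 25°C, in 20 mM HEPES pH 7.5, 150 mM NaCl, 500 μM MgCl2. Enzyme preincubated 30 min at room temperature with serially diluted compound. Continuous MESG/PNP phosphate-release read-out, with pyrophosphatase added. At least 3 runs on different days; pooled data fitted by nonlinear regression for IC50.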

Clostridioides difficile [12] = test: Antibacterial activity against Clostridioides difficile ATCC 43255 after 48 hrs; type: functional; settings: ATCC 43255, 48 h
Procedure, shortened: (§4)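 Grown anaerobically 48 h at 37 °C on brain heart infusion agar supplemented with yeast extract, L-cysteine, vitamin K1 and hemin. Inoculum set to a 0.5 McFarland standard, then diluted in supplemented BHI broth to ~5 × 10^5 CFU/mL. Broth dilution over 64–0.5 μM, incubated anaerobically 48 h at 37 °C. MIC read visually as lowest concentration inhibiting growth.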

Clostridioides difficile [13] = test: Antibacterial activity against Clostridioides difficile ATCC 1870 after 48 hrs; type: functional; settings: ATCC 1870, 48 h; procedure, shortened: as §4
Bacillus subtilis [14] = test: Antibacterial activity against Bacillus subtilis (Ehrenberg) Cohn ATCC 6051 in absence of fetal bovine serum after 12 hrs; type: functional; settings: (Ehrenberg) Cohn ATCC 6051, 12 h, read-out: ED50 (the source's name); procedure, shortened: as §2
Bacillus subtilis [15] = test: Antibacterial activity against Bacillus subtilis (Ehrenberg) Cohn ATCC 6051 assessed as growth inhibition in presence of FPP and UP after 12 hrs; type: functional, organism-based; settings: (Ehrenberg) Cohn ATCC 6051, 12 h; procedure, shortened: as §3
[16] = Growth inhibition of HEK293 cells after 96 hrs by MTT assay; type: cell-based; settings: human, read-out: ED50; procedure, shortened: as §1
Bacillus subtilis [17] = test: Antibacterial activity against Bacillus subtilis (Ehrenberg) Cohn ATCC 6051 assessed as growth inhibition in presence of HMBPP after 12 hrs; type: functional, organism-based; settings: (Ehrenberg) Cohn ATCC 6051, 12 h; procedure, shortened: as §3
Bacillus subtilis [18] = test: Antibacterial activity against Bacillus subtilis (Ehrenberg) Cohn ATCC 6051 assessed as growth inhibition in presence of decaprenyl phosphate after 12 hrs; type: functional, organism-based
[19] = Binding affinity to Staphylococcus aureus HepPPS

CC(C)CCCC(C)CCCn1cc[n+](CC(P(=O)([O-])O)P(=O)(O)O)c1 (stereo not given)
logD [1]: -5.65
GI50 at 24 h [2]: 440 µM

CCCCCCCCCCCc1ccc[n+](CC(P(=O)([O-])O)P(=O)(O)O)c1 (stereo not given)
logD [1]: -4.07
EC50 (Bacillus subtilis [3]): 2 µg/mL
GI50 at 24 h [2]: 220 µM

CCCCCCCCCCCCCc1ccc[n+](CC(P(=O)([O-])O)P(=O)(O)O)c1 (stereo not given)
logD ([1]; read-out: logD): -3.65
GI50 at 24 h [2]: 48 µM

CCCCCCCCCCOc1cccc(CC(O)(P(=O)(O)O)P(=O)(O)O)c1
pIC50 [4]: 4.96
pIC50 [5]: 3.26

CC(C)CCCC(C)CCCc1cccc(NCC(P(=O)(O)O)P(=O)(O)O)n1 (stereo not given)
pEC50 [6]: 3.68
pEC50 (Bacillus anthracis): 5.16
logD ([1]; read-out: logD): -2
pEC50 (Staphylococcus aureus): 4.14
pEC50 (Bacillus subtilis [7]): 4.22
GI50 at 24 h [2]: 1100 µM

CC(C)CCCC(C)CCCC(C)CCOc1ccc[n+](CC(P(=O)([O-])O)P(=O)(O)O)c1 (stereo not given)
logD ([1]; read-out: logD): -3.48

CC(C)CCCC(C)CCOc1ccc[n+](CC(P(=O)([O-])O)P(=O)(O)O)c1 (stereo not given)
Activity (Bacillus subtilis [8]): Active
IC50 (Bacillus subtilis [9]): 8.9 µg/mL
IC50 (Bacillus subtilis [10]): 3.5 µg/mL
pIC50 [11]: 6.64
MIC (Clostridioides difficile [12]): 6.8 µg/mL (≈ 16.1 µM)
MIC (Clostridioides difficile [13]): 6.8 µg/mL (≈ 16.1 µM)
EC50 (Bacillus subtilis [14]): 1 µg/mL (≈ 2.36 µM)
IC50 (Bacillus subtilis [15]): 8.9 µg/mL
GI50 at 96 h [16]: 76 µM
EC50 (Bacillus subtilis [3]): 1.7 µg/mL
IC50 (Bacillus subtilis [17]): 2.1 µg/mL
Activity (Bacillus subtilis [18]): Active
GI50 at 24 h [2]: 620 µM
pIC50 [5]: 6.64

CC(C)CCCC(C)CCOc1cc(NCC(P(=O)(O)O)P(=O)(O)O)ccn1 (stereo not given)
logD ([1]; read-out: logD): -3.1
GI50 at 24 h [2]: 1200 µM

CC(C)CCCC(C)CCCC(C)CCCC(C)CCOc1ccc[n+](CC(P(=O)([O-])O)P(=O)(O)O)c1 (stereo not given)
logD ([1]; read-out: logD): -1.85

CC(C)CCCC(C)CCc1csc(NCC(P(=O)(O)O)P(=O)(O)O)n1 (stereo not given)
logD ([1]; read-out: logD): -2.36

CC(C)CCCC(C)CCOc1ccnc(NC(P(=O)(O)O)P(=O)(O)O)c1 (stereo not given)
logD ([1]; read-out: logD): -1.63
GI50 at 24 h [2]: 1300 µM

CC(C)=CCC/C(C)=C/CC/C(C)=C/COP(=O)(O)OP(=O)(O)O [FARNESYL DIPHOSPHATE]
pKd [19]: 4.46

CC(C)CCCC(C)CCOc1ccnc(NCC(P(=O)(O)O)P(=O)(O)O)c1 (stereo not given)
logD ([1]; read-out: logD): -2.31

CC(C)CCCC(C)CCn1cc[n+](CC(P(=O)([O-])O)P(=O)(O)O)c1 (stereo not given)
GI50 at 24 h [2]: 420 µM

CC(C)CCCC(C)CCc1cnc(NCC(P(=O)(O)O)P(=O)(O)O)s1 (stereo not given)
logD ([1]; read-out: logD): -2.12
